Screening results (PubChem)
Compounds with a hit are over-represented: about 3.9% of the library has one in this group of screens.
CHRM1 agonist = human M1 muscarinic receptor agonists, primary screen, Fluo-8 calcium fluorescence, CHO-K1 cells, HTS | Muscarinic acetylcholine receptor M1 (Homo sapiens), P11229 | CHO-K1 hM1, agonist mode; 0% DMSO, 100% acetylcholine EC100 | 0.33% of 360,000 active | activation, % at 3 µM;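 active means activation above the run's mean compound activation plus 3 SD, cut at about 16% in these data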;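 further: peak over basal fluorescence ratio within a 140 s kinetic read after compound addition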
Target sequence (P11229 whole entry, looked up): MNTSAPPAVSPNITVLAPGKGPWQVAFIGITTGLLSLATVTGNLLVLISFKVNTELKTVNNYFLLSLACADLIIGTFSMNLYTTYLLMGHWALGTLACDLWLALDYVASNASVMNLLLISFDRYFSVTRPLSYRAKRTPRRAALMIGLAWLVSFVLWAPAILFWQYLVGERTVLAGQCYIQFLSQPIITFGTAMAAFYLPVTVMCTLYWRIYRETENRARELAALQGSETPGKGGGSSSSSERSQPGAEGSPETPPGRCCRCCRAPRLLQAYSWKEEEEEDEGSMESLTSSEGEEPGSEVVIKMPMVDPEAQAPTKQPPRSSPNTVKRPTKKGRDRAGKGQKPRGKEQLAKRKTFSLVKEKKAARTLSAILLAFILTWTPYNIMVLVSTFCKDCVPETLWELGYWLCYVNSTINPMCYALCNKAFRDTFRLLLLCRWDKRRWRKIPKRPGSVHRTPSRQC
TAAR1 agonist = human TAAR1 agonists, primary screen, Fluo-8 calcium fluorescence, CHO RD-HGA16 cells; Trace amine-associated receptor 1 (Homo sapiens), Q96RJ0; 0.99% of 360,000 active; vehicle wells 0%, saturating PEA agonist 100%; AID 624467, 2012; activation, % at 3 µM;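 active means activation above the mean activation of all test compounds in the run plus 3 SD, cut at about 38% in these data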
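System: CHO-derived RD-HGA16 cells with stable Gα16 and human TAAR1 / Times: 17-24 h plating, Fluo-8 75 min 37 °C, 30 min RT / Technique: calcium-sensitive Fluo-8 signal, excitation 470-495, emission 515-575 nm / Measure: % activation relative to PEA EC100 response / Benchmarks: DMSO and PEA EC100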
TAAR1 antag = human TAAR1 antagonists, primary screen, Fluo-8 calcium fluorescence, CHO RD-HGA16 cells; Trace amine-associated receptor 1 (Homo sapiens), Q96RJ0; antagonist; inhibition, % at 3 µM; 1.5% of 360,000 active; AID 624466, 2012;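 active means inhibition above a per-plate cutoff, the mean inhibition of test compounds on that plate plus 3 SD, cut at about 49% in these data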
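Assay system: CHO-derived RD-HGA16 cells stably expressing human TAAR1 plus Gα16. Timing: 140 s kinetic read after compound, 140 s after agonist. Technique: kinetic Fluo-8 calcium fluorescence measurement. Measure: % inhibition of agonist calcium response.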
M1 antag = human M1 muscarinic receptor antagonists, primary screen, CHO-K1 cells, Fluo-8 calcium fluorescence, 1536-well; CHO-K1 hM1, ACh EC80 antagonist; inhibition, % at 3 µM; 1.3% of 360,000 active; AID 588852, 2011;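 active means percent inhibition above its own plate's cutoff, namely the mean of that plate's compound wells plus 3 SD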;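 further: peak over basal fluorescence ratio during 140 s after agonist addition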
HTR2A ag = mouse Htr2a agonists via beta-arrestin recruitment, primary screen, cell-based, luminescence | 5-hydroxytryptamine receptor 2A (Mus musculus), P35363 | CHO-K1 mHTR2A beta-arrestin complementation; percent of 30 µM serotonin response | activation, % at 7.6 µM | 0.66% of 360,000 active | AID 624169, 2012;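 active means activation above a run cutoff, the mean activation of all tested compounds plus 3 SD, cut at about 14% in these data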
CHRM1 PAM = human M1 muscarinic receptor positive allosteric modulators, primary screen, CHO-K1 cells, Fluo-8 calcium fluorescence, 1536-well | 0.088% of 360,000 active | Muscarinic acetylcholine receptor M1 (Homo sapiens), P11229 | CHO-K1 hM1, ACh EC20; 0% = ACh EC20, 100% = maximal ACh | AID 588819, 2011 | activation, % at 3 µM; in the data active means activation above about 19%, passing the limit was not always enough
TAAR1 ag confirm = human TAAR1 agonists, retest of hits, confirmation, Fluo-8 calcium fluorescence, CHO RD-HGA16 cells; shares compounds with TAAR1 agonist; scaled: DMSO 0%, maximal phenethylamine 100%; activation, % at 3 µM; 82% of 2,400 active;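 active means activation above a cutoff set at the run's mean compound activation plus 3 SD, cut at about 39% in these data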
Ga16 nonsel ag = nonselective calcium mobilization agonists, CHO-Ga16 cells, counter-screen for hTAAR1 agonist project, cell-based, fluorescence, CHO-Ga16 parental line. Fluo-8 calcium fluorescence; normalized to maximal ATP response, DMSO zero. 50% of 2,400 active. activation, % at 3 µM. shares compounds with TAAR1 agonist;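 active means activation above the run cutoff, the mean activation over all tested wells plus 3 SD, cut at about 12% in these data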
TAAR1 desens = TAAR1 desensitization by agonist hits, confirmation, counter-screen for TAAR1 agonist project, cell-based, fluorescence, tachyphylaxis | shares compounds with TAAR1 agonist | CHO RD-HGA16 hTAAR1, Fluo-8 calcium, beta-PEA response inhibition | inhibition, % at 3 µM | 46% of 2,400 active | AID 651951, 2012;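 active means inhibition above the run cutoff, the mean inhibition of all test compounds plus 3 SD, cut at about 49% in these data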;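 further: beta-PEA stimulus applied at its EC80; loss of beta-PEA calcium signal after compound pretreatment read as receptor desensitization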
Ga16 nonsel ant = inhibition of ATP-evoked calcium response in CHO-Ga16 cells, counter-screen for TAAR1 agonist project, cell-based, fluorescence; CHO-Ga16 ATP-induced calcium, Fluo-8 fluorescence; shares compounds with TAAR1 agonist; AID 651952, 2012; 39% of 2,400 active; inhibition, % at 3 µM;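 active means inhibition above the plate's mean compound inhibition plus 3 SD, computed per plate, cut at about 22% in these data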
Large screens that a line does not name were inactive (follow-up assays come after a bar, where shown).

COc1ccc(C(=O)C2CCCN(Cc3nc4ccccc4nc3C)C2)cc1OC (configuration not stated)	none
CC(=O)c1c(C)[nH]c(C(=O)OCc2nnc(-c3ccc([N+](=O)[O-])cc3)o2)c1C	TAAR1 agonist 48 | TAAR1 ag confirm inactive | Ga16 nonsel ag inactive | TAAR1 desens inactive | Ga16 nonsel ant inactive
CNc1nc(C23CC4CC(CC(C4)C2)C3)cs1	none
CC(C)CCCN1C(Nc2ccccc2)=NC[C@@H]1CC(C)C	none
Cc1ccc(NC(=O)Cc2ccccc2F)cc1S(=O)(=O)N1CCCCCC1	none
Cc1cc(Cl)ccc1OCC(=O)N(Cc1ccco1)C1CCS(=O)(=O)C1 (configuration not stated)	none
CCCCCCCOC(=O)C[N+](C)(C)CCOC1CC2CCC1(C)C2(C)C (configuration not stated)	TAAR1 agonist 56.3 | TAAR1 ag confirm 74.3 | Ga16 nonsel ag 38.2 | TAAR1 desens inactive | Ga16 nonsel ant 35.0
O=c1nc(N2CCCCC2)nc(Nc2ccccc2)[nH]1	TAAR1 agonist 66.4, TAAR1 antag 68.8 | TAAR1 ag confirm 72.5 | Ga16 nonsel ag inactive | TAAR1 desens 79.7 | Ga16 nonsel ant inactive
C[C@@H]1CNCCN1c1ccc(N2CCS(=O)(=O)CC2)c(C#N)c1	none (no result: CHRM1 agonist, M1 antag, HTR2A ag, CHRM1 PAM)
O=c1[nH]cc(NCCc2ccccc2)c(=O)[nH]1	none (no result: TAAR1 agonist, TAAR1 antag) | Ga16 nonsel ag inactive | Ga16 nonsel ant inactive
COC(=O)C1=C(C)N(Cc2cccc(C(F)(F)F)c2)C(=NCc2ccc(OC)cc2)NC1c1ccccc1 (configuration not stated)	TAAR1 agonist 51, TAAR1 antag 59 (no result: CHRM1 agonist, M1 antag, HTR2A ag, CHRM1 PAM) | TAAR1 ag confirm 38 | Ga16 nonsel ag 25 | TAAR1 desens inactive | Ga16 nonsel ant 45
COc1cccc(-c2nc(-c3ccc(NC(=O)c4ccncc4)cc3)no2)c1	none
COc1ccc(S(=O)(=O)NC2CCc3ccccc32)cc1OC (configuration not stated)	none
O=C1c2ccccc2S(=O)(=O)c2cc(C(=O)N(c3ccccn3)c3ccccn3)ccc21	CHRM1 agonist 51.0, TAAR1 agonist 145.2, TAAR1 antag 64.8 | TAAR1 ag confirm 138.3 | Ga16 nonsel ag 93.8 | TAAR1 desens 59.2 | Ga16 nonsel ant inactive
COc1ccc(Br)cc1CSC(=N)N	TAAR1 agonist 46.0 | TAAR1 ag confirm 70.7 | Ga16 nonsel ag inactive | TAAR1 desens inactive | Ga16 nonsel ant inactive
Cc1ccc(NC(=O)Cn2nc(C(=O)O)c3ccccc3c2=O)cc1S(=O)(=O)N1CCOCC1	none
O=C(NCCc1ccccc1)c1ccc2c(=O)[nH]c3c(C(=O)NCC4CCCO4)sc(=S)n3c2c1 (configuration not stated)	TAAR1 agonist 64.6, TAAR1 antag 52.4 | TAAR1 ag confirm 90.1 | Ga16 nonsel ag inactive | TAAR1 desens 82.2 | Ga16 nonsel ant 21.7
CCOc1ccc(NC(=O)CCC(=O)NNC(=O)c2ccc(Br)o2)cc1	none
COC(=O)C1=C(C)N(Cc2ccccc2)C(=NCc2cccc(C(F)(F)F)c2)N[C@H]1c1cccc(C(F)(F)F)c1	none (no result: TAAR1 agonist, TAAR1 antag)
N#Cc1ccc(N=c2ssnc2Cl)cc1	TAAR1 agonist 48 | TAAR1 ag confirm 53 | Ga16 nonsel ag 44 | TAAR1 desens inactive | Ga16 nonsel ant 25
CN1\C(=C/C=C/C=C/C=[N+](C)C)C(C)(C)c2ccccc21	CHRM1 agonist 52.6, TAAR1 agonist 714.7, TAAR1 antag 109.4, M1 antag 47.0 | TAAR1 ag confirm 80.8 | Ga16 nonsel ag 109.5 | TAAR1 desens 69.1 | Ga16 nonsel ant 75.0
O=C(O)c1ccccc1C(=O)NCC(O)c1ccccc1 (configuration not stated)	TAAR1 agonist 72 | TAAR1 ag confirm 96 | Ga16 nonsel ag inactive | TAAR1 desens 62 | Ga16 nonsel ant inactive
CC1CCCN(C2=C(NS(=O)(=O)c3ccc(Br)cc3)C(=O)c3ccccc3C2=O)C1 (configuration not stated)	none
O=C(C1CCCN(S(=O)(=O)c2cccc3nonc23)C1)N1CCN(c2ccccc2Cl)CC1 (configuration not stated)	none
COc1ccccc1NC(=S)NC(=O)Cc1ccc(Cl)cc1	TAAR1 agonist 125, TAAR1 antag 107 | TAAR1 ag confirm 126 | Ga16 nonsel ag 89 | TAAR1 desens 101 | Ga16 nonsel ant 73
CN(C)c1ccc(C=C(C#N)C(=O)c2ccccc2)cc1Br	none
CCOc1ccc(/C(C)=N/NC(=O)c2nnn(-c3nonc3N)c2-c2cccs2)cc1	TAAR1 agonist 118.9 | TAAR1 ag confirm 117.2 | Ga16 nonsel ag 87.8 | TAAR1 desens inactive | Ga16 nonsel ant inactive
Cc1ccc(C(=O)CSC2=C(C#N)C(c3ccco3)CC(=O)N2)c(C)c1 (configuration not stated)	CHRM1 agonist 37.0, TAAR1 agonist 73.9 | TAAR1 ag confirm 48.0 | Ga16 nonsel ag 25.3 | TAAR1 desens inactive | Ga16 nonsel ant 23.6
c1ccc(CCN2CN=C(Nc3nc4ccccc4s3)NC2)cc1	TAAR1 agonist 78.8, TAAR1 antag 51.0 | TAAR1 ag confirm 40.0 | Ga16 nonsel ag inactive | TAAR1 desens inactive | Ga16 nonsel ant inactive
NNc1nc(Nc2ccccc2)nc(N2CCCCC2)n1	TAAR1 agonist 44.8 | TAAR1 ag confirm 66.3 | Ga16 nonsel ag inactive | TAAR1 desens inactive | Ga16 nonsel ant inactive
